{
  "source": "ChEMBL document CHEMBL1158703",
  "about": "“Psychopharmacological profile of the alkaloid psychollatine as a 5HT2A/C serotonin modulator” (2005)",
  "key": {"[1]": {"test_system": "Mus musculus", "experiment": "Anticonvulsant activity against CF1 mouse assessed as protection against PTZ-induced convulsions at 0.8 mg/kg, ip for 60 mins", "format": "functional", "conditions": "route intraperitoneal", "in_short": "(§1)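 Male adult CF1 mice (2 months at purchase, housed ≥2 weeks at 22 °C, 12 h light/dark). Drug given i.p. (0.1 mL/10 g); 30 min later PTZ 88 mg/kg s.c. Each mouse then observed singly for 60 min for clonic convulsions lasting >3 s. n = 10 per group. Fisher's exact test against vehicle (saline or 10% propylene glycol).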"}, "[2]": {"test_system": "Mus musculus", "experiment": "Anticonvulsant activity against CF1 mouse assessed as protection against PTZ-induced convulsions at 20 mg/kg, ip for 60 mins", "format": "functional", "conditions": "route intraperitoneal", "in_short": "as §1"}, "[3]": {"test_system": "Mus musculus", "experiment": "Anxiolytic activity against CF1 mouse assessed as suppression of oxotremorine-treated tremors at 3 mg/kg", "format": "functional, organism-based", "parameters": "dose 3 mg/kg", "in_short": "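Mice received treatment i.p. 30 min before oxotremorine 0.5 mg/kg in saline. Each mouse was then placed alone in a transparent cage immediately after injection and tremor was scored. Data given as median (interquartile range); Kruskal–Wallis then Mann–Whitney U against saline + oxotremorine.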"}, "[4]": {"test_system": "Mus musculus", "experiment": "Anxiolytic activity against CF1 mouse assessed as increase in number of rearings at 0.75 mg/kg after 30 mins in presence of picrotoxin by hole-board assay", "format": "functional, organism-based", "parameters": "dose 0.75 mg/kg", "in_short": "(§2)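 Hole-board with photocell-counted head-dips; the board was marked into 16 squares of 10×10 cm. Male CF1 mice were acclimatised ≥1 h in dim light. Diazepam in 10% propylene glycol was given i.p. 30 min before testing. Picrotoxin 1 mg/kg i.p. was given 30 min before treatment. Head-dips, squares crossed and rearings were recorded over 5 min. N = 8–15, ANOVA then SNK.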"}, "[5]": {"test_system": "Mus musculus", "experiment": "Anxiolytic activity against CF1 mouse assessed as increase in number of rearings at 0.75 mg/kg after 30 mins by hole-board assay", "format": "functional, organism-based", "parameters": "dose 0.75 mg/kg", "in_short": "as §2"}, "[6]": {"test_system": "Mus musculus", "experiment": "Anxiolytic activity against CF1 mouse assessed as increase in latency to enter in the dark compartment 0.85 mg/kg in presence of picrotoxin for 5 mins", "format": "functional, organism-based", "parameters": "dose 0.85 mg/kg", "in_short": "(§3)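 Light/dark box with a small black compartment and a large white one lit at 400 lx. Male CF1 mice were acclimatised for ≥1 h under dim red light. Diazepam in 10% propylene glycol was given i.p. 30 min before testing. Picrotoxin 1 mg/kg i.p. in saline was given 30 min before treatment. Read-outs: latency to first entry and time spent in the light area. N = 8–22, ANOVA then SNK.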"}, "[7]": {"test_system": "Mus musculus", "experiment": "Anxiolytic activity against CF1 mouse assessed as increase in time spent in light compartment at 0.85 mg/kg in presence of picrotoxin for 5 mins", "format": "functional, organism-based", "parameters": "dose 0.85 mg/kg", "in_short": "as §3"}, "[8]": {"test_system": "Mus musculus", "experiment": "Effect on locomotory activity in CF1 mouse assessed as change in spontaneous activity at 3 to 30 mg/kg", "format": "functional, organism-based", "in_short": "(§4)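 Mice were habituated singly for 10 min in photocell activity cages and then dosed i.p. Diazepam was given in 10% propylene glycol. After 30 min, crossings were recorded for 15 min. n = 10–16, ANOVA then SNK.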"}, "[9]": {"test_system": "Mus musculus", "experiment": "Anxiolytic activity against CF1 mouse assessed as increase in time spent in light compartment at 0.85 mg/kg for 5 mins", "format": "functional, organism-based", "parameters": "dose 0.85 mg/kg", "in_short": "as §3"}, "[10]": {"test_system": "Mus musculus", "experiment": "Anxiolytic activity against CF1 mouse assessed as increase in latency to enter in the dark compartment 0.85 mg/kg for 5 mins", "format": "functional, organism-based", "parameters": "dose 0.85 mg/kg", "in_short": "as §3"}, "[11]": {"test_system": "Mus musculus", "experiment": "Anxiolytic activity against CF1 mouse assessed as increase in number of head dips at 0.75 mg/kg after 30 mins by hole-board assay", "format": "functional, organism-based", "parameters": "dose 0.75 mg/kg", "in_short": "as §2"}, "[12]": {"test_system": "Mus musculus", "experiment": "Anxiolytic activity against CF1 mouse assessed as increase in number of crossings at 0.75 mg/kg after 30 mins by hole-board assay", "format": "functional, organism-based", "parameters": "dose 0.75 mg/kg", "in_short": "as §2"}, "[13]": {"test_system": "Mus musculus", "experiment": "Anxiolytic activity against CF1 mouse assessed as increase in number of head dips at 0.75 mg/kg after 30 mins in presence of picrotoxin by hole-board assay", "format": "functional, organism-based", "parameters": "dose 0.75 mg/kg", "in_short": "as §2"}, "[14]": {"test_system": "Mus musculus", "experiment": "Anxiolytic activity against CF1 mouse assessed as increase in number of crossings at 0.75 mg/kg after 30 mins in presence of picrotoxin by hole-board assay", "format": "functional, organism-based", "parameters": "dose 0.75 mg/kg", "in_short": "as §2"}, "[15]": {"test_system": "Mus musculus", "experiment": "Effect on locomotory activity in CF1 mouse assessed as change in spontaneous activity at 0.75 and 0.85 mg/kg", "format": "functional, organism-based", "parameters": "dose 0.85 mg/kg", "in_short": "as §4"}, "[16]": {"test_system": "Mus musculus", "experiment": "Antidepressant activity in CF1 mouse assessed as decrease in duration of immobility at 15 mg/kg during final 4 mins of the 6 mins session by forced swimming test", "format": "functional"}, "[17]": {"test_system": "Mus musculus", "experiment": "Effect on long term memory of CF1 mouse assessed as reduction in step down latency at 0.15 mg/kg by passive avoidance test", "format": "functional", "in_short": "(§5)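 Step-down inhibitory avoidance in male CF1 mice. Training used a 0.3 mA scrambled footshock for 15 s on stepping down. The test session was 24 h later without shock, with a 300 s cutoff. For acquisition effects, drug (MK-801 or diazepam in 10% propylene glycol, i.p.) was given 30 min before training; the post-training group was dosed immediately after training. N = 20, medians (IQR).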"}, "[18]": {"test_system": "Mus musculus", "experiment": "Effect on short term memory of CF1 mouse assessed as reduction in step down latency at 0.15 mg/kg by passive avoidance test", "format": "functional"}, "[19]": {"test_system": "Mus musculus", "experiment": "Effect on long term memory of CF1 mouse assessed as reduction in latency during aquisition at 0.15 mg/kg by passive avoidance test", "format": "functional", "in_short": "as §5"}, "[20]": {"test_system": "Mus musculus", "experiment": "Antidepressant activity in CF1 mouse assessed as decrease in duration of immobility at 0.15 mg/kg during final 4 mins of the 6 mins session by forced swimming test", "format": "functional", "in_short": "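Male adult CF1 mice, dosed i.p. Each mouse made to swim for 6 min in a 30 cm diameter cylinder holding 20 cm of water at 25 ± 1 °C. Immobility time was scored over the last 4 min. N = 10 per group, mean ± SEM, ANOVA against saline.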"}, "[21]": {"test_system": "Mus musculus", "experiment": "Effect on short term memory of CF1 mouse assessed as reduction in latency during aquisition at 0.15 mg/kg by passive avoidance test", "format": "functional"}},
  "note": "Activity calls are given as the source filed them.",
  "data": [
    {"smiles": "CCC1(c2ccccc2)C(=O)NC(=O)NC1=O", "note": "[PHENOBARBITAL]", "values": [
      {"measurement": "Activity", "setting": "[1]", "value": 10, "unit": "%"},
      {"measurement": "Activity", "setting": "[2]", "value": 0, "unit": "%"}
    ]},
    {"smiles": "CN1[C@@H]2C[C@@H](OC(=O)[C@H](CO)c3ccccc3)C[C@H]1[C@@H]1O[C@@H]12", "values": [
      {"measurement": "Activity", "setting": "[3]", "value": "Active"}
    ]},
    {"smiles": "CN1C(=O)CN=C(c2ccccc2)c2cc(Cl)ccc21", "note": "[DIAZEPAM]", "values": [
      {"measurement": "Activity", "setting": "[4]", "value": "inactive"},
      {"measurement": "Activity", "setting": "[5]", "value": "Active"},
      {"measurement": "Activity", "setting": "[6]", "value": "inactive"},
      {"measurement": "Activity", "setting": "[7]", "value": "inactive"},
      {"measurement": "Activity", "setting": "[8]", "value": "inactive"},
      {"measurement": "Activity", "setting": "[9]", "value": "Active"},
      {"measurement": "Activity", "setting": "[1]", "value": 10, "unit": "%"},
      {"measurement": "Activity", "setting": "[2]", "value": 0, "unit": "%"},
      {"measurement": "Activity", "setting": "[10]", "value": "Active"},
      {"measurement": "Activity", "setting": "[11]", "value": "Active"},
      {"measurement": "Activity", "setting": "[12]", "value": "Active"},
      {"measurement": "Activity", "setting": "[13]", "value": "inactive"},
      {"measurement": "Activity", "setting": "[14]", "value": "inactive"},
      {"measurement": "Activity", "setting": "[15]", "value": "inactive"}
    ]},
    {"smiles": "CN(C)CCCN1c2ccccc2CCc2ccccc21", "note": "[IMIPRAMINE]", "values": [
      {"measurement": "Activity", "setting": "[16]", "value": 46.05, "unit": "s"}
    ]},
    {"smiles": "C[C@]12N[C@H](Cc3ccccc31)c1ccccc12", "note": "[DIZOCILPINE]", "values": [
      {"measurement": "Activity", "setting": "[17]", "value": 6.2, "unit": "s"},
      {"measurement": "Activity", "setting": "[18]", "value": 16.5, "unit": "s"},
      {"measurement": "Activity", "setting": "[19]", "value": 6, "unit": "s"},
      {"measurement": "Activity", "setting": "[20]", "value": 33.36, "unit": "s"},
      {"measurement": "Activity", "setting": "[21]", "value": 8.4, "unit": "s"}
    ]}
  ]
}
